# Test results published in ChEMBL document CHEMBL1136979, “Discovery of 4-anilino-N-methylthieno[3,2-d]pyrimidines and 4-anilino-N-methylthieno[2,3-d]pyrimidines as potent apoptosis inducers” (Bioorg Med Chem Lett, 2009).
# Columns and labels:
# [1] = system: T47D; assay: Induction of apoptosis in human T47D cells assessed as caspase activation after 48 hrs by HTS assay; assay type: functional, cell-based
# In short: (§1)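 Cell-based caspase activation HTS assay that reads cleavage of a fluorescent caspase-3 substrate in human breast cancer T47D or non-small cell lung cancer H1299 cells. Cells were exposed to compound for 48 h. EC50 is the mean ± SEM of three or more experiments.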
# [2] = system: NCI-H1299; assay: Induction of apoptosis in human H1299 cells assessed as caspase activation after 48 hrs by HTS assay; assay type: functional, cell-based; conditions: NCI-H1299, 48 h; in short: as §1
# [3] = Inhibition of tubulin polymerization by high-throughput assay
# [4] = system: MX1; assay: Antitumor activity against human MX1 cells xenografted in Crl:Nu/Nu-nuBR mouse assessed as tumor growth inhibition at 75 mg/kg, iv administered as single dose; assay type: functional; conditions: read-out: TGI
# In short: (§2)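 Nude (Crl:Nu/Nu-nuBR) mice bore established MX-1 xenografts of about 100 mm³. Compound was given iv as single doses of 35, 50 or 75 mg/kg on day 1, or at 7 mg/kg daily on days 1–5, against a vehicle group. Tumor growth inhibition was assessed against vehicle, with significance by Student's t-test.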
# [5] = system: MX1; assay: Antitumor activity against human MX1 cells xenografted in iv dosed Crl:Nu/Nu-nuBR mouse assessed as tumor growth inhibition administered as single dose; assay type: functional, organism-based; in short: as §2
# [6] = system: Mus musculus; assay: Toxicity in Crl:Nu/Nu-nuBR mouse assessed as maximum body weight decrease at 75 mg/kg, iv administered as single dose; assay type: organism-based; set-up: dose 75 mg/kg, route intravenous; scale not given: the % may be the effect or the level left; conditions: in vivo
SMILES,EC50 [1] [nM],EC50 [2] [nM],IC50 [3] [nM],inhibition in vivo at 75 mg/kg [4] [%],Activity [5],Activity [6] [%]
COc1ccc(N(C)c2ncnc3sc(C)c(C)c23)cc1,24,53,< 1000,–,–,–
COc1ccc(N(C)c2ncnc3sccc23)cc1,22,44,< 1000,–,–,–
COc1ccc(Nc2ncnc3scc(C)c23)cc1,> 10000,> 10000,–,–,–,–
COc1ccc(N(C)c2nc(C)nc3scc(C)c23)cc1,4,15,< 1000,–,–,–
COc1ccc(N(C)c2nc(C)nc3ccccc23)cc1 [VERUBULIN],2,6,–,–,–,–
COc1ccc(N(C)c2nc(C)nc3sccc23)cc1,8,16,< 1000,90,Dose-dependent effect,< 10
c1ccc(-c2cc3ncnc(NCc4ccc5c(c4)OCO5)c3s2)cc1,1000,700,–,–,–,–
COc1ccccc1N(C)c1ncnc2ccsc12,> 10000,> 10000,–,–,–,–
COc1ccc(Nc2ncnc3ccsc23)cc1,> 10000,> 10000,–,–,–,–
c1ccc(-c2cc3ncnc(Nc4ccc5c(c4)OCO5)c3s2)cc1,> 10000,> 10000,–,–,–,–
COc1ccc(N(C)c2ncnc3c(C)csc23)cc1,560,560,–,–,–,–
COc1ccc(N(C)c2nccc3ccsc23)cc1,> 10000,> 10000,–,–,–,–
COc1ccc(N(C)c2nc(C)nc3sc(C)c(C)c23)cc1,21,91,< 1000,–,–,–
COc1cc(OC)cc(N(C)c2ncnc3ccsc23)c1,> 10000,> 10000,–,–,–,–
COc1ccc(N(C)c2ncnc3scc(C)c23)cc1,15,25,< 1000,–,–,–
c1nc(NCc2ccc3c(c2)OCO3)c2sccc2n1,> 10000,> 10000,–,–,–,–
COc1ccc(N(C)c2ncnc3cc(I)sc23)cc1,> 10000,> 10000,–,–,–,–
COc1ccc(N(C)c2nc(C)nc3ccsc23)cc1,14,32,< 1000,–,–,–
COC(=O)c1ccc(N(C)c2ncnc3ccsc23)cc1,190,340,–,–,–,–
COc1ccc(N(C)c2nc(C)nc3c(C)csc23)cc1,240,310,–,–,–,–
COc1ccc(N(C)c2nc(-c3ccccc3)nc3ccsc23)cc1,340,630,–,–,–,–
COc1ccc(N(C)c2ncnc3cc(-c4cccnc4)sc23)cc1,> 10000,> 10000,–,–,–,–
COc1cc2c(c(OC)c1OC)-c1ccc(OC)c(=O)cc1[C@@H](NC(C)=O)CC2 [COLCHICINE],9,50,500,–,–,–
COc1ccc(N(C)c2ncnc3ccsc23)cc1OC,1700,2800,–,–,–,–
COc1cccc(N(C)c2ncnc3ccsc23)c1,> 10000,> 10000,–,–,–,–
COc1ccc(OC)c(N(C)c2ncnc3ccsc23)c1,2600,5000,–,–,–,–
COc1ccc(N(C)c2ncnc3ccsc23)cc1,52,240,< 1000,–,–,–
COc1ccc(Nc2nc(C)nc3scc(C)c23)cc1,> 10000,> 10000,–,–,–,–
